Active and inactive are the calls of the source. No cut-off for these calls is given here.
Experiments:
[1] = tested on: Human immunodeficiency virus 2; assay: Antiviral activity against HIV2 ROD infected in human CEM cells assessed as inhibition of virus-induced giant cell formation after 4 to 5 days; format: functional, organism-based; settings: ISOLATE ROD, CCRF-CEM
In short: (§1)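 CEM cells at about 3 × 10^5 cells/mL were infected with 100 CCID50 of HIV per mL, with compound dilutions present. They were incubated 4–5 days at 37 °C in humidified CO2, and syncytia were scored microscopically. EC50 is the concentration that inhibits giant cell formation by 50%.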

[2] = tested on: Human immunodeficiency virus 1; assay: Antiviral activity against HIV1 3B infected in human CEM cells assessed as inhibition of virus-induced giant cell formation after 4 to 5 days; format: functional, organism-based; settings: CCRF-CEM; in short: as §1
Feline coronavirus = assay: Antiviral activity against Feline coronavirus; format: functional, organism-based
Sindbis virus = assay: Antiviral activity against Sindbis virus; format: functional, organism-based
In short: (§2)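 Confluent HEL, Vero, HeLa or MDCK cell cultures were inoculated with 100 CCID50 of virus alongside varying compound concentrations. Cytopathicity was scored when it reached completion in untreated virus controls. EC50 is the concentration that reduces virus-induced cytopathogenicity by 50%.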

Punta Toro virus = assay: Antiviral activity against Punta Toro virus; format: functional, organism-based; in short: as §2
Influenza B virus = assay: Antiviral activity against Influenza B virus; format: functional, organism-based
In short: (§3)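 The assay was a cell-based cytopathicity inhibition test on confluent monolayers with serial compound dilutions. EC50 was the concentration that reduced virus-induced cytopathicity by 50%.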

[3] = tested on: Mammalian orthoreovirus 1; assay: Antiviral activity against Reovirus-1; format: functional, organism-based; in short: as §2
Influenza A virus [4] = assay: Antiviral activity against Influenza virus A virus H3N2; format: functional, organism-based; in short: as §3
Human respirovirus 3 = assay: Antiviral activity against Parainfluenza virus 3; format: functional, organism-based; in short: as §2
Influenza A virus [5] = assay: Antiviral activity against Influenza virus A virus H1N1; format: functional, organism-based; in short: as §3
Coxsackievirus B4 = assay: Antiviral activity against Coxsackie B4 virus; format: functional, organism-based; in short: as §2
[6] = tested on: Vesicular stomatitis virus; assay: Antiviral activity against Vesicular stomatitis virus; format: functional, organism-based
[7] = tested on: Respiratory syncytial virus; assay: Antiviral activity against Respiratory syncytial virus Long; format: functional, organism-based; in short: as §2
Vaccinia virus = assay: Antiviral activity against Vaccinia virus Lederle; format: functional, organism-based; settings: Orthopoxvirus vaccinia
Human alphaherpesvirus 3 [8] = assay: Antiviral activity against Varicella-zoster virus YS; format: functional, organism-based
In short: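 VZV was assayed by plaque formation. Confluent cell cultures received 10 or 100 PFU with varying compound concentrations, and plaques were recorded once complete in untreated infected controls. EC50 is the concentration that reduces plaque formation by 50%.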

Human alphaherpesvirus 3 [9] = assay: Antiviral activity against Varicella-zoster virus OKA; format: functional; settings: strain Oka vaccine
In short: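 Confluent cell monolayers were infected with 10 or 100 PFU of VZV in the presence of serial compound dilutions. Plaque formation was recorded once untreated infected controls reached completion. EC50 was the concentration that reduced plaque formation by 50%.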

Human alphaherpesvirus 2 [10] = assay: Antiviral activity against Herpes simplex virus type 2 Lyons; format: functional, organism-based; in short: as §2
Human alphaherpesvirus 2 [11] = assay: Antiviral activity against Herpes simplex virus type 2 G; format: functional, organism-based; settings: strain G; in short: as §2
Human alphaherpesvirus 1 [12] = assay: Antiviral activity against thymidine kinase deficient acyclovir-resistant Herpes simplex virus type 1 KOS; format: functional, organism-based
Human alphaherpesvirus 1 [13] = assay: Antiviral activity against Herpes simplex virus type 1 KOS; format: functional, organism-based; in short: as §2
Human betaherpesvirus 5 [14] = assay: Antiviral actiivty against Human herpesvirus 5 Davis infected in HEL assessed as reduction of virus-induced plaque formation; format: functional, organism-based; settings: Human betaherpesvirus 5, Davis
In short: (§4)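 HCMV strains AD-169 and Davis were tested on confluent human embryonic lung fibroblast monolayers infected with 100 PFU in the presence of serial compound concentrations. Plaques were counted once formation was complete in untreated infected controls. EC50 is the concentration that cuts plaque formation by 50%.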

Human betaherpesvirus 5 [15] = assay: Antiviral actiivty against Human herpesvirus 5 AD169 infected in HEL assessed as reduction of virus-induced plaque formation; format: functional, organism-based; settings: Human betaherpesvirus 5, AD169; in short: as §4
[16] = Cytotoxicity against HEL assessed as minimum cytotoxic concentration required to cause microscopically detectable alteration in cell morphology; format: cell-based; settings: human, HEL cells

| Structure (SMILES) | Activity [1] | Activity [2] | Activity (Feline coronavirus) | Activity (Sindbis virus) | Activity (Punta Toro virus) | Activity (Influenza B virus) | Activity [3] | Activity (Influenza A virus [4]) | Activity (Human respirovirus 3) | Activity (Influenza A virus [5]) | Activity (Coxsackievirus B4) | Activity [6] | Activity [7] | Activity (Vaccinia virus) | Activity (Human alphaherpesvirus 3 [8]) | Activity (Human alphaherpesvirus 3 [9]) | Activity (Human alphaherpesvirus 2 [10]) | Activity (Human alphaherpesvirus 2 [11]) | Activity (Human alphaherpesvirus 1 [12]) | Activity (Human alphaherpesvirus 1 [13]) | also measured |
| --- | --- | --- | --- | --- | --- | --- | --- | --- | --- | --- | --- | --- | --- | --- | --- | --- | --- | --- | --- | --- | --- |
| O=C(O)c1ccc(OCCCCCn2ccc(=O)[nH]c2=O)cc1 | inactive | inactive | inactive | inactive | inactive | inactive | inactive | inactive | inactive | inactive | inactive | inactive | inactive | inactive | inactive | inactive | inactive | inactive | inactive | inactive | EC50 (Human betaherpesvirus 5 [14]): > 100 µM; EC50 (Human betaherpesvirus 5 [15]): > 100 µM; MCC [16]: > 100 µM |
| O=c1ccn(CCCOc2ccc(Br)cc2)c(=O)[nH]1 | inactive | inactive | inactive | inactive | inactive | inactive | inactive | inactive | inactive | inactive | inactive | inactive | inactive | inactive | inactive | inactive | inactive | inactive | inactive | inactive | EC50 (Human betaherpesvirus 5 [14]): > 100 µM; EC50 (Human betaherpesvirus 5 [15]): > 100 µM; MCC [16]: > 100 µM |
| O=c1ccn(CCCCCCOc2ccc(Br)cc2)c(=O)[nH]1 | inactive | inactive | inactive | inactive | inactive | inactive | inactive | inactive | inactive | inactive | inactive | inactive | inactive | inactive | inactive | inactive | inactive | inactive | inactive | inactive | EC50 (Human betaherpesvirus 5 [14]): > 4 µM; EC50 (Human betaherpesvirus 5 [15]): > 4 µM; MCC [16]: 20 µM |
| O=c1ccn(CCCCOc2ccc(Br)cc2)c(=O)[nH]1 | inactive | inactive | inactive | inactive | inactive | inactive | inactive | inactive | inactive | inactive | inactive | inactive | inactive | inactive | inactive | inactive | inactive | inactive | inactive | inactive | EC50 (Human betaherpesvirus 5 [14]): > 20 µM; EC50 (Human betaherpesvirus 5 [15]): > 20 µM; MCC [16]: 100 µM |
| O=c1ccn(CCCCCOc2ccc(-c3ccccc3)cc2)c(=O)[nH]1 | inactive | inactive | inactive | inactive | inactive | inactive | inactive | inactive | inactive | inactive | inactive | inactive | inactive | inactive | inactive | inactive | inactive | inactive | inactive | inactive | EC50 (Human betaherpesvirus 5 [14]): 54 µM; EC50 (Human betaherpesvirus 5 [15]): > 20 µM; MCC [16]: 100 µM |
